Reference: ChEMBL document CHEMBL2176979, “Ligand-based design, synthesis, and biological evaluation of 2-aminopyrimidines, a novel series of receptor for advanced glycation end products (RAGE) inhibitors” (J Med Chem, 2012)
Calls of active or inactive are those of the source. The calls are words filed in the database; no cut-off is given here.

Experiments:
C6 = assay: Cytotoxicity against rat C6 cells at 0.1 to 10 uM after 18 hrs; type: cell-based; settings: c6, 18 h
[1] = molecular target: Advanced glycosylation end product-specific receptor (Rattus norvegicus) (UniProt Q63495); assay: Inhibition of receptor for advanced glycation end product binding to amyloid beta 42 in rat C6 cells assessed as NFkappaB activation at 0.1 to 10 uM after 18 hrs by reporter gene assay; type: cell-based
Sequence of Advanced glycosylation end product-specific receptor (Rattus norvegicus) (Q63495 whole entry): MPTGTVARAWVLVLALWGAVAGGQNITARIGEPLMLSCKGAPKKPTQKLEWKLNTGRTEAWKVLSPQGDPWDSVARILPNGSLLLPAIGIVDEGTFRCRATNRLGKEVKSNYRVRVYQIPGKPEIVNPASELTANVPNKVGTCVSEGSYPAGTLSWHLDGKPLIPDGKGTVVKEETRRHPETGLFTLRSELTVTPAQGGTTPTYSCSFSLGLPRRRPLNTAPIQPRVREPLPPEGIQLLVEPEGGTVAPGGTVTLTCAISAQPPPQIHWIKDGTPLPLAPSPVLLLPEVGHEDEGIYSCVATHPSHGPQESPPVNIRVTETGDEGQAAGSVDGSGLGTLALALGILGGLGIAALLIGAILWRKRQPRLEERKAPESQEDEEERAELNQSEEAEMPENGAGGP

[2] = molecular target: T1, Advanced glycosylation end product-specific receptor (Homo sapiens, UniProt Q15109); assay: Inhibition of human recombinant biotinylated receptor for advanced glycation end product expressed in Escherichia coli DE3 assessed as inhibition of binding to amyloid beta (1 to 42) at 20 uM after 60 mins by TMB-ELISA
T1 sequence (Q15109 whole entry): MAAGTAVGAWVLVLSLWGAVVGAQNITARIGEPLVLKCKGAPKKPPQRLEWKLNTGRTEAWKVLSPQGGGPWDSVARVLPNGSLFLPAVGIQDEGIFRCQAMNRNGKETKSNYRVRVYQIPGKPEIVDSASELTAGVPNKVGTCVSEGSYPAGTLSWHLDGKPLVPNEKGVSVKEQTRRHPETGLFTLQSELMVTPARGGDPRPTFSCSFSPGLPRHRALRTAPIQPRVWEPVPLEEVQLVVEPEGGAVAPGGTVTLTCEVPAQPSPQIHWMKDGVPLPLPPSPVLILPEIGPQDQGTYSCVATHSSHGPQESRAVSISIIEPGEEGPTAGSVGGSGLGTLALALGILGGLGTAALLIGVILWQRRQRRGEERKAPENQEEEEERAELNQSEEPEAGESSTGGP
Procedure, shortened: (§1)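 Biotinylated human RAGE (1 μg, made in Origami2(DE3) with BirA) incubated on a streptavidin plate with oligomeric Aβ (10 μM stock pre-aggregated 24 h at 4 °C; 1 μL per well). Compound 20 μM in TBS-T/2.5% BSA, 60 min at ambient temperature. Bound Aβ detected with HRP-4G8 (1:1000) for 60 min, then TMB, read at 450 nm. Duplicates, mean ± SD.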

Mus musculus [3] = assay: Reduction in human amyloid beta (1 to 42) level in ICR mouse plasma at 25 mg/kg, ip administered 20 mins prior to human amyloid beta (1 to 40)-injection measured after 30 mins by ELISA relative to control; type: functional; set-up: scale not given: the % may be the effect or the level left; settings: route intraperitoneal, in the assay text read “human amyloid beta (1 to 42)-injection” for “human amyloid beta (1 to 40)-injection”
Procedure, shortened: (§2)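 Male ICR mice, 3 months old (n = 4), given test compound 25 mg/kg or vehicle ip. After 20 min, 200 μL of 25 μM human Aβ1−42 in PBS injected into the tail vein and left to circulate 30 min. Retro-orbital blood taken into EDTA tubes before sacrifice. Human Aβ measured in brain extracts (pg/mg protein) and plasma (ng/mL).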

Mus musculus [4] = assay: Inhibition of RAGE-mediated influx of human amyloid beta (1 to 42) into ICR mouse brain at 25 mg/kg, ip administered 20 mins prior to human amyloid beta (1 to 42)-injection measured after 30 mins by ELISA relative to control
[5] = molecular target: T1, Advanced glycosylation end product-specific receptor; assay: Inhibition of human recombinant biotinylated receptor for advanced glycation end product expressed in Escherichia coli DE3 assessed as inhibition of binding to amyloid beta (1 to 42) after 60 mins by TMB-ELISA; procedure, shortened: as §1
[6] = molecular target: T1, Advanced glycosylation end product-specific receptor; assay: Binding affinity to human recombinant biotinylated receptor for advanced glycation end product expressed in Escherichia coli DE3 after 1 min by surface plasmon resonance assay
Procedure, shortened: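 SPR with biotinylated RAGE captured to saturation on Neutravidin-coated chip channels, with a blank reference channel. Running buffer TBS (pH 7.4) with 0.05% Tween 20. Compounds serially diluted 50 to 3.1 μM in 2% DMSO, injected 1 min at 100 μL/min, then 400 s buffer dissociation. Responses reference-subtracted. Constants from a global Langmuir 1:1 fit.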

Mus musculus [7] = assay: Toxicity against transgenic mouse expressing PS1/APP swedish mutant assessed as lethality at 50 mg/kg/day, po administered for 3 months measured after 2 months; type: organism-based; set-up: route oral; settings: in vivo, 1461 h
Procedure, shortened: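 Male APPsw/PS1 transgenic mice, 6 months old (n = 4−5), dosed by oral gavage at 50 mg/(kg·day) until 9 months of age. Lethality was recorded as a side effect during the study. Cognitive function (Y-maze spontaneous alternation) was assessed after 2 months of dosing.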

Mus musculus [8] = assay: Procognitive activity in transgenic mouse expressing PS1/APP swedish mutant assessed as spontaneous alteration at 50 mg/kg/day, po administered for 3 months measured after 2 months by Y maze test (reference value: 50.95 +/- 10.8%); type: functional
Mus musculus [9] = assay: Antialzheimer activity in transgenic mouse expressing PS1/APP swedish mutant assessed as insoluble amyloid beta (1 to 42) level per mg of protein in brain at 50 mg/kg/day, po for 3 months by ELISA (reference value: 513.73 +/- 219.56 ng per mg of protein); type: functional
Mus musculus [10] = assay: Antialzheimer activity in transgenic mouse expressing PS1/APP swedish mutant assessed as soluble amyloid beta (1 to 42) level per mg of protein in brain at 50 mg/kg/day, po for 3 months by ELISA (reference value: 17.34 +/- 5.17 ng per mg of protein); type: functional
Mus musculus [11] = assay: Antialzheimer activity in transgenic mouse expressing PS1/APP swedish mutant assessed as insoluble amyloid beta (1 to 40) level per mg of protein in brain at 50 mg/kg/day, po for 3 months by ELISA (reference value: 137.38+/- 58.13 ng per mg of protein); type: functional
Mus musculus [12] = assay: Antialzheimer activity in transgenic mouse expressing PS1/APP swedish mutant assessed as soluble amyloid beta (1 to 40) level per mg of protein in brain at 50 mg/kg/day, po for 3 months by ELISA (reference value: 8.66 +/- 1.81 ng per mg of protein); type: functional
Mus musculus [13] = assay: Inhibition of RAGE-mediated influx of human amyloid beta (1 to 42) into ICR mouse brain at 25 mg/kg, ip administered 20 mins prior to human amyloid beta (1 to 40)-injection measured after 30 mins by ELISA relative to control; type: functional; settings: in the assay text read “human amyloid beta (1 to 42)-injection” for “human amyloid beta (1 to 40)-injection”, route intraperitoneal; procedure, shortened: as §2

CCN(CC)CCOc1cccc(Nc2nc(C)cc(-c3ccc(OCCC4CCCCC4)cc3)n2)c1
Activity (C6): Non-toxic | inhibition [1]: Active | inhibition [2]: 49.6% | Activity (Mus musculus [3]): 5% | inhibition in vivo at 25 mg/kg (Mus musculus [4]): 12.1%

CCN(CC)CCOc1cccc(Nc2nc(C)cc(-c3ccc(Cl)cc3)n2)c1
inhibition [2]: 41.6%

CCN(CC)CCOc1cccc(Nc2nc(C)cc(C)n2)c1
inhibition [2]: 20.8%

CCN(CC)CCOc1ccc(Nc2nc(C)cc(-c3ccc(Oc4ccc5ccccc5c4)cc3)n2)cc1
inhibition [2]: 21.4%

CCN(CC)CCOc1cccc(Nc2nc(C)cc(-c3ccc(OC)cc3)n2)c1
inhibition [2]: 30.9%

CCN(CC)CCOc1ccc(Nc2nc(C)cc(-c3ccc(OCCC4CCCCC4)cc3)n2)cc1
inhibition [2]: 32.7%

CCN(CC)CCOc1ccc(Nc2nc(C)cc(-c3ccc(OCCc4ccccc4)cc3)n2)cc1
inhibition [2]: inactive

CCN(CC)CCOc1ccccc1Nc1nc(C)cc(-c2ccc(Cl)cc2)n1
inhibition [2]: 47.2%

CCN(CC)CCOc1ccc(Nc2nc(C)cc(-c3ccc(Oc4ccc(Cl)cc4)cc3)n2)cc1
inhibition [2]: 21.1%

CCN(CC)CCOc1ccccc1Nc1nc(-c2ccc(Cl)cc2)cc(-c2ccc(Cl)cc2)n1
Activity (C6): Non-toxic | inhibition [1]: Active | IC50 [5]: 4.6 µM | inhibition [2]: 70.8% | Activity (Mus musculus [3]): 2.8% | inhibition in vivo at 25 mg/kg (Mus musculus [4]): 18.3%

COc1c(C)nc(NC(=O)CCCO)nc1C
inhibition [2]: inactive

CCN(CC)CCOc1cccc(Nc2nc(-c3ccc(Cl)cc3)cc(N3CCN(C)CC3)n2)c1
inhibition [2]: 4.5%

Cc1nc(NC(=O)CCCC(=O)O)nc(C)c1OCc1ccccc1
inhibition [2]: inactive

CCN(CC)CCCCNc1nc(C)c(OCc2ccccc2)c(C)n1
inhibition [2]: inactive

CCN(CC)CCCC(=O)Nc1nc(C)c(OC)c(C)n1
inhibition [2]: inactive

CCN(CC)CCOc1ccc(Nc2nc(C)cc(-c3ccc(OCCc4ccc(Cl)cc4)cc3)n2)cc1
inhibition [2]: inactive

CCN(CC)CCOc1ccc(Nc2nc(C)c(O)c(C)n2)cc1
inhibition [2]: 16.2%

CCN(CC)CCOc1ccc(Nc2nc(C)cc(Nc3ccccc3)n2)cc1
inhibition [2]: 32.7%

COc1c(C)nc(NC(=O)CCCC(=O)O)nc1C
inhibition [2]: inactive

Cc1nc(NC(=O)CCCO)nc(C)c1OCc1ccccc1
inhibition [2]: inactive

CCN(CC)CCOc1ccc(Nc2nc(C)cc(-c3ccccc3)n2)cc1
inhibition [2]: 33%

CCN(CC)CCCC(=O)Nc1nc(C)c(O)c(C)n1
inhibition [2]: inactive

CCN(CC)CCCC(=O)Nc1nc(C)c(OCc2ccccc2)c(C)n1
inhibition [2]: inactive

CCN(CC)CCOc1cccc(Nc2nc(-c3ccc(Cl)cc3)cc(-n3cccc3)n2)c1
inhibition [2]: 26.3%

CCN(CC)CCOc1ccc(Nc2nc(-c3ccc(Cl)cc3)cc(-c3ccc(Cl)cc3)n2)cc1
inhibition [2]: 33.6%

CCN(CC)CCCCNc1nc(C)c(OC)c(C)n1
inhibition [2]: inactive

CCN(CC)CCOc1ccc(Nc2nc(C)c(OCc3ccccc3)c(C)n2)cc1
inhibition [2]: 14.6%

CCN(CC)CCOc1cccc(Nc2nc(C)cc(-c3ccc(OC4CCCCC4)cc3)n2)c1
inhibition [2]: 45.6%

CCN(CC)CCOc1ccc(Nc2nc(C)cc(-c3ccc(OC4CCCCC4)cc3)n2)cc1
inhibition [2]: 32.6%

CCN(CC)CCOc1ccc(Nc2nc(C)cc(C3CCCCC3)n2)cc1
inhibition [2]: 30.6%

CCN(CC)CCOc1ccc(Nc2nc(C)cc(N3CCCCC3)n2)cc1
inhibition [2]: 43.3%

CCN(CC)CCOc1ccc(Nc2nc(C)cc(-c3ccc(Cl)cc3)n2)cc1
inhibition [2]: 37.1%

CCN(CC)CCOc1ccc(Nc2nc(C)cc(C)n2)cc1
inhibition [2]: 16%

CCN(CC)CCOc1ccc(Nc2nc(C)cc(-c3ccc(OC)cc3)n2)cc1
inhibition [2]: 31.7%

CCN(CC)CCCCNc1nc(C)c(O)c(C)n1
inhibition [2]: inactive

CCN(CC)CCOc1cccc(Nc2nc(-c3ccc(Cl)cc3)cc(-c3ccc(Cl)cc3)n2)c1
Activity [6]: Dose-dependent effect | Kd [6]: 102 µM | Activity (Mus musculus [7]): Non-toxic | Activity (Mus musculus [8]): 63.6% | Activity (Mus musculus [9]): 354 ng/mg | Activity (Mus musculus [10]): 12 ng/mg | Activity (Mus musculus [11]): 98.5 ng/mg | Activity (Mus musculus [12]): 6.25 ng/mg | inhibition in vivo at 25 mg/kg (Mus musculus [13]): 34.3% | Activity (C6): Non-toxic | inhibition [1]: Active | IC50 [5]: 16.5 µM | inhibition [2]: 54% | Activity (Mus musculus [3]): 3.7%

CCN(CC)CCOc1cccc(Nc2nc(-c3ccc(Cl)cc3)cc(N3CCOCC3)n2)c1
inhibition [2]: 3.1%

CCN(CC)CCOc1ccc(Nc2nc(C)cc(-c3ccc(OCc4ccc(Cl)cc4)cc3)n2)cc1
inhibition [2]: 12.7%

CCN(CC)CCOc1cccc(Nc2nc(-c3ccc(Cl)cc3)cc(N3CCCCC3)n2)c1
inhibition [2]: 17.1%
